These results are taken from ChEMBL document CHEMBL1123267, “Synthesis and radioprotective activity of new cysteamine and cystamine derivatives” (J Med Chem, 1986).

Series [1] has as its system Mus musculus. In words: Radioprotective effects in mice when administered i.p. at 50% LD50, 15 min prior to whole body radiation. It counts as functional. In short, it runs like this: (§1)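 Mice in groups of 20 were given the compound i.p., dissolved in distilled water. Whole-body irradiation was from a 60Co γ source at 0.65 Gy/min. First dose was the control LD100/30 days (9 Gy males, 9.5 Gy females) or that dose + 2 Gy, then a dose series. Irradiation LD50/30-day was found by the Karber method. DRF = treated LD50/30 ÷ solvent-control LD50/30.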

Series [2] deals with Mus musculus. In words: Radioprotective effects in mice when administered i.p. at 12.5% LD50, 15 min prior to whole body radiation. It counts as functional. Put shortly: as §1
The subject of series [3] is Mus musculus. Briefly: Radioprotective effects in mice when administered i.p. at 50% LD50, 2 hr prior to whole body radiation. It counts as functional. In short, it runs like this:
as §1

The nature of series [4]: Lethal dose in mice (LD50). The following applies: mouse, in vivo. The series is classed as toxicity, organism-based. Put shortly:
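Compounds were dissolved in distilled water and the dose range was set in a preliminary study. Five groups of 10 mice then received different doses within that range. LD50 was derived by Probit analysis.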

Series [5] deals with Mus musculus. Briefly: Compound was tested for radioprotective activity when injected intraperitoneally with a dose equal to one-eighth of its LD50, 15 min before whole-body irradiation. It counts as functional. In short, it runs like this:
as §1

Where only a bound is given, the exact number is not on record here.

One may read the LD50 as the dose at which mortality reaches 50%. `NCC(=O)NCCSC(=O)CCl.O=C(O)C(F)(F)F`: the DRF in the series on Mus musculus [1], in the series with Mus musculus [2] and in the series on Mus musculus [3] was 1 in each case. The LD50 in series [4] came to 550 mg/kg.
For the molecule `NCC(=O)NCCSC(=O)C(Cl)(Cl)Cl.O=C(O)C(F)(F)F`, the DRF in the series on Mus musculus [5] was found to be 1; with Mus musculus [1] it was 1.05; in the series with Mus musculus [3], 1. For the same molecule, the LD50 in series [4] stood at 700 mg/kg.
On to `CC(=O)SCCNC(=O)CN.O=C(O)C(F)(F)F`, for which the DRF in the series with Mus musculus [1] amounted to 1.4; in the series with Mus musculus [2] it was 1; in the series with Mus musculus [3], 1. This molecule had a 50% lethal dose (LD50) in series [4] of 1500 mg/kg.
Turning to `Br.Br.NCCC(=O)NCCSSCCNC(=O)CCN`, the DRF with Mus musculus [1], in the series on Mus musculus [2] and in the series on Mus musculus [3] was 1 each time. This molecule registered an LD50 in series [4] of 350 mg/kg.
As for `NCC(=O)NCCSC(=O)C(Cl)Cl.O=C(O)C(F)(F)F`, the DRF in the series with Mus musculus [1] is recorded as 1.1; with Mus musculus [2], 1; in the series on Mus musculus [3], 1. The molecule further displayed a median lethal dose (LD50) in series [4] of 800 mg/kg.
`Br.CC(=O)SCCNC(=O)CCCN`: the DRF in the series on Mus musculus [1] is 1.1; in the series on Mus musculus [2], 1. The same molecule yielded a 50% lethal dose (LD50) in series [4] of 800 mg/kg.
Consider `Br.Br.NCCCC(=O)NCCSSCCNC(=O)CCCN`, for which the DRF with Mus musculus [1], in the series on Mus musculus [2] and with Mus musculus [3] was 1 throughout. Also, in series [4], the LD50 worked out at 300 mg/kg.
For the molecule `CC(=O)SCCNC(=O)[C@H](C)N.O=C(O)C(F)(F)F`, the DRF in the series on Mus musculus [1] is on record as 1.4; in the series with Mus musculus [2] it was 1; with Mus musculus [3], 1. The LD50 in series [4] was 1250 mg/kg.
`CC(=O)NCCSC(=O)CN.O=C(O)C(F)(F)F`: the DRF with Mus musculus [1] worked out at 1.2; with Mus musculus [2], 1; in the series with Mus musculus [3], 1. In series [4], this molecule yielded an LD50 of 1000 mg/kg.
Regarding `Br.Br.NCC(=O)NCCSSCCNC(=O)CN`, the DRF in the series on Mus musculus [1] was determined as 1.4; in the series on Mus musculus [2] it was 1; in the series on Mus musculus [3] it was 1. In series [4], this molecule gave an LD50 of 1500 mg/kg.
Turning to `Br.CC(C)(C)C(=O)SCCNC(=O)CN`, the results for the DRF in the series on Mus musculus [1], with Mus musculus [2] and with Mus musculus [3] were 1.05, 1 and 1, respectively. Also, the 50% lethal dose (LD50) in series [4] was determined as 1200 mg/kg.
For the molecule `CC(=O)SCCN.Cl`, the DRF in the series with Mus musculus [1] is recorded as 1.05; with Mus musculus [2], 1; in the series with Mus musculus [3] it was 1.05. Further, the median lethal dose (LD50) in series [4] stood at 500 mg/kg.
Turning to `Br.CC(=O)SCCNC(=O)[C@H](C)N`, the values for the DRF in the series on Mus musculus [1], in the series with Mus musculus [2] and in the series on Mus musculus [3] were 1.4, 1 and 1.2, respectively. In addition, the 50% lethal dose (LD50) in series [4] was determined as 1500 mg/kg.
For `Br.CC(=O)SCCNC(=O)CCN` the same measures were 1, 1, 1 and 400 mg/kg.
Consider `Br.CC(=O)SCCNC(=O)CN`, for which the DRF in the series with Mus musculus [1] is given as 1.4; in the series with Mus musculus [2], 1; in the series with Mus musculus [3] it was 1. In series [4], this molecule displayed an LD50 of 1500 mg/kg.
For `Br.Br.C[C@H](N)C(=O)NCCSSCCNC(=O)[C@@H](C)N`, the DRF in the series with Mus musculus [1], in the series on Mus musculus [2] and in the series on Mus musculus [3] was 1 throughout. In addition, the 50% lethal dose (LD50) in series [4] came out at 800 mg/kg.
On to `NCC(=O)NCCSSCCNC(=O)CN.O=C(O)C(F)(F)F.O=C(O)C(F)(F)F`, for which the DRF in the series on Mus musculus [1] worked out at 1.55; in the series with Mus musculus [2], 1.2; in the series with Mus musculus [3], 1.1. In series [4], this molecule registered an LD50 of 1500 mg/kg.
For `NCCCNCCSP(=O)(O)O` [AMIFOSTINE], the DRF in the series with Mus musculus [1] is 2.7; in the series with Mus musculus [2], 1.5; with Mus musculus [3], more than 1.3. Further, the LD50 in series [4] is 950 mg/kg.
`Br.CCC(=O)SCCNC(=O)CN`: the results for the DRF in the series with Mus musculus [1], in the series with Mus musculus [2] and in the series on Mus musculus [3] were 1.2, 1 and 1, respectively. The LD50 in series [4] stood at 1500 mg/kg.
As to `Br.CC(=O)NCCSC(=O)CN`, the DRF in the series with Mus musculus [1] was found to be 1.1; with Mus musculus [2], 1; in the series with Mus musculus [3], 1. In series [4], this molecule showed a median lethal dose (LD50) of 600 mg/kg.
Regarding `C[C@H](N)C(=O)NCCSSCCNC(=O)[C@@H](C)N.O=C(O)C(F)(F)F.O=C(O)C(F)(F)F`, the figures for the DRF in the series with Mus musculus [1], with Mus musculus [2] and with Mus musculus [3] were 1.4, 1 and 1.1, respectively. Moreover, the 50% lethal dose (LD50) in series [4] came out at 1200 mg/kg.
